From ChEMBL document CHEMBL1123841, “3-Carbonylacrylic derivatives as potential antimicrobial agents. Correlations between activity and reactivity toward cysteine” (J Med Chem, 1987)
Values after ≈ are worked out from the molar mass of the structure shown.

Legend:
[1] = tested on: Microsporum canis; assay: Antimicrobial activity against Microsporum canis(ATCC 11621) was determined; assay type: functional
Procedure, shortened: (§1)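 MIC determined by serial dilution in liquid medium; values expressed as micromoles/milliliter.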

[2] = tested on: Streptococcus pyogenes; assay: Antimicrobial activity against Streptococcus pyogenes A(IVM P 134) was determined; assay type: functional; procedure, shortened: as §1
[3] = Partition coefficient (logP); assay type: physicochemical; conditions: octanol/water
Procedure, shortened: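 Octanol/water partition coefficient: some values measured experimentally by a standard literature procedure, with P = C_oct/C_H2O(1−α) correcting for ionization (α); the remaining values calculated by the method of Leo et al.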

[4] = tested on: Staphylococcus aureus; assay: Antimicrobial activity against Staphylococcus aureus(ATCC 6538) was determined; assay type: functional; procedure, shortened: as §1

Row | SMILES | MIC [1] [µM] | MIC [2] [µM] | logP [3] | MIC [4] [µM]
1 | O=C(O)/C=C/C(=O)c1ccccc1 | 1000 (≈ 176 µg/mL) | 30 (≈ 5.29 µg/mL) | 1.94 | 1260 (≈ 222 µg/mL)
2 | C/C(=C\C(=O)O)C(=O)c1ccccc1 |  | 2000 (≈ 380 µg/mL) | 2.44 | 18000 (≈ 3420 µg/mL)
3 | C/C(=C/C(=O)O)C(=O)c1ccc(C)cc1 | 3200 (≈ 654 µg/mL) | 2000 (≈ 408 µg/mL) | 2.19 | > 15000
4 | COC(=O)/C=C/C(=O)c1ccccc1 | 2.6 (≈ 0.495 µg/mL) | 10 (≈ 1.9 µg/mL) | 2.24 | 40 (≈ 7.61 µg/mL)
5 | COC(=O)/C=C/C(=O)c1cccnc1 | 5 (≈ 0.956 µg/mL) | 42 (≈ 8.03 µg/mL) | 0.56 | 160 (≈ 30.6 µg/mL)
6 | CCCCC(=O)/C(C)=C(/C)C(=O)O |  | 3800 (≈ 700 µg/mL) | 0.9 | 
7 | C/C(=C/C(=O)c1ccc(C)cc1)C(=O)O | 3200 (≈ 654 µg/mL) | 2000 (≈ 408 µg/mL) | 2.19 | 15000 (≈ 3060 µg/mL)
8 | O=C(O)/C=C/C(=O)c1ccc(-c2ccccc2)cc1 |  | 6 (≈ 1.51 µg/mL) | 3.9 | 80 (≈ 20.2 µg/mL)
9 | COC(=O)/C=C/C(=O)c1ccc(C)cc1 | 50 (≈ 10.2 µg/mL) | 24 (≈ 4.9 µg/mL) | 2.74 | 50 (≈ 10.2 µg/mL)
10 | Cc1ccc(C(=O)/C=C/C(=O)O)cc1 | 1000 (≈ 190 µg/mL) | 13 (≈ 2.47 µg/mL) | 2.44 | 1000 (≈ 190 µg/mL)
11 | C/C(=C/C(=O)O)C(=O)c1ccccc1 | 16000 (≈ 3040 µg/mL) | 2200 (≈ 418 µg/mL) | 1.69 | > 16000
12 | COC(=O)/C=C\C(=O)c1ccccc1 | < 2 | 3 (≈ 0.571 µg/mL) | 1.49 | 40 (≈ 7.61 µg/mL)
13 | CCCCCCCC(=O)/C(C)=C(/C)C(=O)O |  | 320 (≈ 72.4 µg/mL) | 2.4 | 
14 | CCCCCCCCCCCC(=O)/C(C)=C(/C)C(=O)O |  | 10 (≈ 2.82 µg/mL) | 4.4 | 
15 | C/C(=C\C(=O)c1ccc(C)cc1)C(=O)O | 1200 (≈ 245 µg/mL) | 2000 (≈ 408 µg/mL) | 2.94 | 16000 (≈ 3270 µg/mL)
16 | O=C(O)/C=C/C(=O)c1cccnc1 |  | 50 (≈ 8.86 µg/mL) | 0.26 | 1000 (≈ 177 µg/mL)
17 | C/C(=C\C(=O)O)C(=O)c1ccc(C)cc1 | 3200 (≈ 654 µg/mL) |  | 2.94 | 15000 (≈ 3060 µg/mL)
